Assay results published in PMC3149845 (The Journal of neuroscience : the official journal of the …, 2011).
“Also recorded” adds a separate entry of the source. Peptide text beside a SMILES is read from it.

Tests used:
Format in all cases: cell-based
[1] = biological target: T1, hTas1R2:S40T/I67S/D142E+hTas1R3 (Homo sapiens, UniProt Q8TE23, D142E/I67S/S40T); experiment: Ca2+ mobilization, mutated human receptor; conditions: for calcium response to sweetener: aspartame 10mM, neotame 1mM, sucralose 2 mM, compared with hTas1R2/hTas1R3; for response in dose-response experiment: versus hTas1R2+hTas1R3
T1 sequence (Q8TE23 20-839 S40T/I67S/D142E): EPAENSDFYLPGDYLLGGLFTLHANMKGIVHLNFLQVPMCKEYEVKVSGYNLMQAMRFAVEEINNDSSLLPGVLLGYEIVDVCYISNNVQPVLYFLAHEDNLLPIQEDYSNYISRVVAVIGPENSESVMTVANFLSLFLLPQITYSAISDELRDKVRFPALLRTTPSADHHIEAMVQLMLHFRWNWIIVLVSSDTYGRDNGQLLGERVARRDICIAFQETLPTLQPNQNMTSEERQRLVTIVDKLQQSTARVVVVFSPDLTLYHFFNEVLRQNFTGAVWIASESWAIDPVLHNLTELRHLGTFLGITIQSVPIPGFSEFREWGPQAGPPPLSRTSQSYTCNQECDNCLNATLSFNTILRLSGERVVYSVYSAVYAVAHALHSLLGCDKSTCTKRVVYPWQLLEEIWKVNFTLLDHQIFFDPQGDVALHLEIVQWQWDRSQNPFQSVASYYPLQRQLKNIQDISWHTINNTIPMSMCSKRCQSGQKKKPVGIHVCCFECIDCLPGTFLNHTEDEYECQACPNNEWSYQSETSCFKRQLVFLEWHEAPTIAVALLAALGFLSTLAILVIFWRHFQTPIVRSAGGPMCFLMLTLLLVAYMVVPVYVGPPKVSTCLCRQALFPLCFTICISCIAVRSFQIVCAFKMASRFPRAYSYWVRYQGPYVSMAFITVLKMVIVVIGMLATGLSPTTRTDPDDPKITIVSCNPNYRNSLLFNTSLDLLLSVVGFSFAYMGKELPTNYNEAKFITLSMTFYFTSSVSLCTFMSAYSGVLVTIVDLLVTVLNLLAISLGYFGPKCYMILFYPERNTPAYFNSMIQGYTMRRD
T1 sequence (Q7RTX0 21-852 partner): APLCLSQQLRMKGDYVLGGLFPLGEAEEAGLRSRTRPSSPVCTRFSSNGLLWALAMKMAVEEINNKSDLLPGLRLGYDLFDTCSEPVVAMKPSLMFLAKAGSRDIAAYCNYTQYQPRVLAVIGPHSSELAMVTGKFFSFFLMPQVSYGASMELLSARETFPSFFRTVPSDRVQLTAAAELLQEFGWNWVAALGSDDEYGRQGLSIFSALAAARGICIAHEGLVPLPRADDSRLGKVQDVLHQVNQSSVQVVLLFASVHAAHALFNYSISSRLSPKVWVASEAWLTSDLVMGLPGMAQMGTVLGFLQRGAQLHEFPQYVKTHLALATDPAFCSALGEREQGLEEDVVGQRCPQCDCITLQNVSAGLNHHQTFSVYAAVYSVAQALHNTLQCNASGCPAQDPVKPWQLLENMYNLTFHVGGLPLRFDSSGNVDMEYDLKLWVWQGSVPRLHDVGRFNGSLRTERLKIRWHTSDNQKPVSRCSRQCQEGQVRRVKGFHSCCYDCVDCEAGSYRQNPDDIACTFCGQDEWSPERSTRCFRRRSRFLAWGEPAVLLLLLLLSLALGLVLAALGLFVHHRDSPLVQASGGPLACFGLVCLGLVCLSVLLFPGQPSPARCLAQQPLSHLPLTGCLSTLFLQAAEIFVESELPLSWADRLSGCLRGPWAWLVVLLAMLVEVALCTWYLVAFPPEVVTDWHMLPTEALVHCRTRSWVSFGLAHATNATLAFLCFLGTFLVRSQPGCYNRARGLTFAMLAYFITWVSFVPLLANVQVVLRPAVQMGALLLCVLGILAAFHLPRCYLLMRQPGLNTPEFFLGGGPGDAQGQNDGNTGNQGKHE

[2] = biological target: hTas1R2:S40T/I67S+hTas1R3 (Homo sapiens, UniProt Q8TE23, I67S/S40T); experiment: Ca2+ mobilization, mutated human receptor; conditions: aspartame 10mM, neotame 1mM, sucralose 2 mM; compared with hTas1R2/hTas1R3
Method in brief: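 Mutant hTas1R2 with hTas1R3 and Gα16-gust44 in HEK293E cells (50,000/well, 0.06 μg each plasmid per well); 44 h post-transfection, loaded with 3 μM Fluo-4 AM in HBSS/20 mM HEPES for 1 h. Fluorescence (ex 488/em 525 nm) recorded every 2 s, tastant at 30 s, 150 s further. ΔF/F normalized to the hTas1R2/hTas1R3 sucralose (2 mm) maximum; three independent experiments; one-way ANOVA with Tukey test.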

[3] = tested on: All the human and squirrel monkey mutants; experiment: Ca2+ mobilization, control response of all mutants; conditions: sucralose 2 mM
Method in brief: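 HEK293E cells grown at 37°C in Opti-MEM with 5% FBS and seeded at 50,000/well. Cells co-lipofected with Tas1R plasmids and Gα16-gust44 (0.06 μg each per well); medium changed at 20 h, assayed 24 h later. Cells loaded 1 h with Fluo-4 AM in HEPES-buffered HBSS. Tastant added at 30 s; fluorescence (ex 488/em 525 nm) read every 2 s for 150 s more. ΔF/F normalised to human receptor maximal sucralose response; mean ± SEM, three independent experiments.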

[4] = ΔF/F normalized to maximum response of hTas1R2/hTas1R3 to neotame

hTas1R2:S40T/I67S+hTas1R3, sequence (Q8TE23 20-839 S40T/I67S, one chain of several): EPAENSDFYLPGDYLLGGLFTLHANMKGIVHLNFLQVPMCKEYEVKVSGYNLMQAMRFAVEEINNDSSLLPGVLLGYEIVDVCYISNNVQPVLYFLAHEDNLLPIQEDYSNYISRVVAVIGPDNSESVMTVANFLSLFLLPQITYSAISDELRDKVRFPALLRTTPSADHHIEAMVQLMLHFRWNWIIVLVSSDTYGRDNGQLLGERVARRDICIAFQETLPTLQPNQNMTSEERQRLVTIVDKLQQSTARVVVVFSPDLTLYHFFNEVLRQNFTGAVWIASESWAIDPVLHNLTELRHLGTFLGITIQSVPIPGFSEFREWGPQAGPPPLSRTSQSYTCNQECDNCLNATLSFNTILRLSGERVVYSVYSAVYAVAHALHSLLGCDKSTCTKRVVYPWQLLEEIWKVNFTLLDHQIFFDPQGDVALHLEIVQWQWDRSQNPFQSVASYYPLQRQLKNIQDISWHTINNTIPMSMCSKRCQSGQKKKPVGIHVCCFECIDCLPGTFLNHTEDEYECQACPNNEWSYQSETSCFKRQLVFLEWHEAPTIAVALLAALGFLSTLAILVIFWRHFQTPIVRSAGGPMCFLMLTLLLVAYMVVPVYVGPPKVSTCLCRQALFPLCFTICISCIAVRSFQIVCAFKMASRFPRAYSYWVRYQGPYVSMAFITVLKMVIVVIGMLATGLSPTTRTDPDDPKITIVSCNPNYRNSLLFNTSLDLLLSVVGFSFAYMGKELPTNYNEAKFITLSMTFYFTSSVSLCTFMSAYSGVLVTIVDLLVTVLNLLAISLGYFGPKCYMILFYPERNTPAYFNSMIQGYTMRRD

Row | SMILES | calcium response to sweetener [1] | response in dose-response experiment ([1]; dose-response) | calcium response to sweetener [2] | EC50 ([1]; HEK293E cells with Gα16-gust44, dose-response, calcium mobilization) | Bottom (B) of sigmoid dose-response fit [1, 4] | Top (T) of sigmoid dose-response fit [1, 4] | calcium response to the control sweetener [3]
1 | COC(=O)[C@H](Cc1ccccc1)NC(=O)[C@@H](N)CC(=O)O [aspartame, L-α-aspartly-L-phenylalanine methyl ester] (H-Asp-Phe-OMe) | greatly impaired responsiveness | no responses | greater than multiple mutants that contained the D142E mutant |  |  |  | 
2 | COC(=O)[C@H](Cc1ccccc1)NC(=O)[C@H](CC(=O)O)NCCC(C)(C)C [neotame] | greatly impaired responsiveness; also recorded: almost completely abolished | weaker responses |  | 12 mM | −1.486 | 39.87 | 
3 | OC[C@H]1O[C@H](O[C@]2(CCl)O[C@H](CCl)[C@@H](O)[C@@H]2O)[C@H](O)[C@@H](O)[C@H]1Cl [sucralose] |  |  |  |  |  |  | significant level of response
